Results on 26 compounds are retold here after ChEMBL document CHEMBL1149180, “Synthesis and biological evaluation of 2-phenylpyran-4-ones: a new class of orally active cyclooxygenase-2 inhibitors” (J Med Chem, 2004).

Molecules are shown by their SMILES.

The target of assay [1] is T1, Prostaglandin G/H synthase 2 (Homo sapiens, UniProt P35354).
T1 sequence (P35354 whole entry): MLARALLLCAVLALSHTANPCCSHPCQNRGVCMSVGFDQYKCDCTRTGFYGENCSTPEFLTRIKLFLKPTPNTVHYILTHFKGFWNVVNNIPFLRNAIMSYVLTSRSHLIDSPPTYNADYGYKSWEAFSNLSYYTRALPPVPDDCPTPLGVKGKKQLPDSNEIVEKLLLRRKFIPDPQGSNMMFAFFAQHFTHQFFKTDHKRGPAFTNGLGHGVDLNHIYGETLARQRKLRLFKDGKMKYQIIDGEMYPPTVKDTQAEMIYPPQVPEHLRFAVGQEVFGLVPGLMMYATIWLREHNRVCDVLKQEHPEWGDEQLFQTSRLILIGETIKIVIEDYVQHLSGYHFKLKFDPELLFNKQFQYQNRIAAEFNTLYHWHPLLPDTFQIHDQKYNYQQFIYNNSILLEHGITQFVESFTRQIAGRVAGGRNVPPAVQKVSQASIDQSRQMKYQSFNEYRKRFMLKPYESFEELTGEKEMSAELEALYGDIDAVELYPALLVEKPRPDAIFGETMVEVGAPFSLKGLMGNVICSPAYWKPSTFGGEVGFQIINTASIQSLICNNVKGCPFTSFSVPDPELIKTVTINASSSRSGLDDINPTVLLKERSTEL
Briefly: Inhibition concentration against cyclooxygenase-2 (COX-2) in human whole blood. It counts as tissue-based.

For assay [2], the target named is Prostaglandin G/H synthase 1 (Homo sapiens, UniProt P23219). The assay can be described thus: Inhibition concentration against cyclooxygenase-1 (COX-1) in human whole blood. It counts as tissue-based.
For assay [3], the system named is Rattus norvegicus. The assay can be described thus: Percent inhibition in the yeast-induced pyresis model in rat at 10 mg/kg. Format: functional. The method, boiled down: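 Yeast-induced pyresis in male Wistar rats fasted 18 h with free access to water, with test compounds given orally. […] Groups were compared by ANOVA, with p < 0.05 significant.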

Chain of Prostaglandin G/H synthase 1 (P23219 whole entry): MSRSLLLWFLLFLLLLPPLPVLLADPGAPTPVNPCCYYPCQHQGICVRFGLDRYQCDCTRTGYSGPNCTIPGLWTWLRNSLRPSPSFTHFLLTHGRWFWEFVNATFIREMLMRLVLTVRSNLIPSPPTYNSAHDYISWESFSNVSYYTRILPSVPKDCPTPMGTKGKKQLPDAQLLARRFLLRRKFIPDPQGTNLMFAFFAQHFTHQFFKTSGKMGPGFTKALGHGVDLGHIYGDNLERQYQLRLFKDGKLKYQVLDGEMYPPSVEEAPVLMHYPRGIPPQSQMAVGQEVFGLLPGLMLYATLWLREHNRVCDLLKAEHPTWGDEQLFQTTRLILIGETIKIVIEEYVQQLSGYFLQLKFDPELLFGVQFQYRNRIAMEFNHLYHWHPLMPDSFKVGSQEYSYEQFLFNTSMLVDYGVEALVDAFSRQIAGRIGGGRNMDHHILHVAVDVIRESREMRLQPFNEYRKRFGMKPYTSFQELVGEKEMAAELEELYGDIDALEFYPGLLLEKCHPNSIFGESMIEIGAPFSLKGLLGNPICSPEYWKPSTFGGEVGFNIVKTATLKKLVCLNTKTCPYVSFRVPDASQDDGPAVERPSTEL

`Cc1cc(=O)c(Oc2ccc(Br)cc2Cl)c(-c2ccc(S(C)(=O)=O)cc2)o1`: the IC50 (in general, the midpoint of a concentration-inhibition curve) is 0.31 µM in assay [1] and 35.2 µM in assay [2]. For the same compound, at 10 mg/kg the inhibition in vivo in assay [3] was 37%.

In the case of `Cc1cc(=O)c(-c2ccc3c(c2)CCCC3)c(-c2ccc(S(C)(=O)=O)cc2)o1`, the 50% inhibitory concentration (IC50) in assay [1] is > 10 µM.

In the case of `Cc1cc(=O)c(-c2ccc(F)cc2)c(-c2ccc(S(N)(=O)=O)cc2)o1`, the IC50 in assay [1] was > 10 µM.

In assay [1], `Cc1cc(=O)c(-c2ccccc2)c(-c2ccc(S(N)(=O)=O)cc2)o1` had an IC50 of 6.89 µM.

As for `Cc1cc(=O)c(-c2cccc(F)c2)c(-c2ccc(S(C)(=O)=O)cc2)o1`, the IC50 in assay [1] is 3.37 µM; in assay [2], > 100 µM.

Take `Cc1cc(=O)c(Oc2ccc(I)cc2)c(-c2ccc(S(C)(=O)=O)cc2)o1`: the results for the concentration for half-maximal inhibition (IC50) in assay [1] and in assay [2] were 0.41 µM and > 100 µM, respectively. Also, in assay [3], at 10 mg/kg the inhibition in vivo was 32%.

For `Cc1cc(=O)c(Oc2ccc(Br)cc2)c(-c2ccc(S(C)(=O)=O)cc2)o1`, the IC50 is 0.36 µM in assay [1] and 119 µM in assay [2]. For the same compound, the inhibition in vivo (in general, how much of the control response was suppressed) at 10 mg/kg in assay [3] came to 46%.

For the compound `Cc1cc(=O)c(Oc2ccc(Cl)c(Cl)c2)c(-c2ccc(S(C)(=O)=O)cc2)o1`, the IC50 was 3.38 µM in assay [1] and > 100 µM in assay [2].

Take `Cc1cc(=O)c(Oc2ccc(C(=O)O)cc2)c(-c2ccc(S(C)(=O)=O)cc2)o1`: half-maximal inhibition in assay [1] (IC50) required 10 µM.

With `Cc1cc(=O)c(C(C)C)c(-c2ccc(S(C)(=O)=O)cc2)o1`, half-maximal inhibition in assay [1] (IC50) was put at 6.55 µM.

Consider `Cc1ccc(-c2c(-c3ccc(S(C)(=O)=O)cc3)oc(C)cc2=O)cc1`, for which the 50% inhibitory concentration (IC50) is 2.18 µM in assay [1] and > 100 µM in assay [2].

Take `Cc1cccc(Oc2c(-c3ccc(S(C)(=O)=O)cc3)oc(C)cc2=O)c1`: the IC50 in assay [1] is 1.35 µM; in assay [2], > 100 µM. The compound further yielded an inhibition in vivo at 10 mg/kg in assay [3] of 17%.

On to `Cc1cc(=O)c(Oc2ccccc2C)c(-c2ccc(S(C)(=O)=O)cc2)o1`, for which the concentration for half-maximal inhibition (IC50) in assay [1] is 0.17 µM; in assay [2], 22.8 µM. The inhibition in vivo at 10 mg/kg in assay [3] worked out at 16%.

In the case of `Cc1cc(=O)c(Oc2ccccc2)c(-c2ccc(S(C)(=O)=O)cc2)o1`, the concentration for half-maximal inhibition (IC50) in assay [1] was 1 µM; in assay [2], > 100 µM. The compound further gave an inhibition in vivo at 10 mg/kg in assay [3] of 22%.

Regarding `Cc1ccc(Oc2c(-c3ccc(S(C)(=O)=O)cc3)oc(C)cc2=O)cc1`, 10 mg/kg produced 10% inhibition in vivo in assay [3].

`Cc1cc(=O)c(Oc2ccc(C(F)(F)C(F)(F)F)cc2)c(-c2ccc(S(C)(=O)=O)cc2)o1`: the half-inhibitory concentration (IC50) in assay [1] was > 10 µM.

For the compound `COC(=O)c1ccc(Oc2c(-c3ccc(S(C)(=O)=O)cc3)oc(C)cc2=O)cc1`, the IC50 in assay [1] is > 10 µM.

As for `Cc1cc(=O)c(Oc2ccc(Cl)cc2C)c(-c2ccc(S(C)(=O)=O)cc2)o1`, the IC50 in assay [1] was 0.19 µM; in assay [2] it was 36.6 µM. This compound registered an inhibition in vivo at 10 mg/kg in assay [3] of 33%.

For the compound `Cc1cc(=O)c(-c2ccc3ccccc3c2)c(-c2ccc(S(C)(=O)=O)cc2)o1`, the IC50 in assay [1] was 2.59 µM; in assay [2] it was > 100 µM.

Take `Cc1cc(=O)c(Oc2ccc(C(F)(F)F)cc2)c(-c2ccc(S(C)(=O)=O)cc2)o1`: the IC50 in assay [1] is 2.45 µM; in assay [2], > 100 µM. In assay [3], this compound returned an inhibition in vivo at 10 mg/kg of 10%.

In assay [2], `Cc1ccc(Oc2c(-c3ccc(S(C)(=O)=O)cc3)oc(C)cc2=O)c(Cl)c1` had an IC50 of 16.6 µM. The compound further yielded an inhibition in vivo at 10 mg/kg in assay [3] of 18%.

In assay [3], `Cc1cc(=O)c(Oc2ccc(F)cc2C)c(-c2ccc(S(C)(=O)=O)cc2)o1` showed an inhibition in vivo at 10 mg/kg of 57%.

As to `Cc1cc(=O)c(Oc2ccc(F)c(F)c2)c(-c2ccc(S(C)(=O)=O)cc2)o1`, the half-maximal inhibitory concentration (IC50) in assay [1] is 4.43 µM.

Compound `Cc1cc(=O)c(Cc2ccccc2)c(-c2ccc(S(C)(=O)=O)cc2)o1` came in with a half-inhibitory concentration (IC50) in assay [1] of 6.4 µM.

The compound `Cc1cc(=O)c(-c2ccc(C(F)(F)F)cc2)c(-c2ccc(S(C)(=O)=O)cc2)o1` yielded a half-maximal inhibitory concentration (IC50) in assay [1] of 6.92 µM.

For `Cc1cc(=O)c(Oc2ccc([N+](=O)[O-])cc2)c(-c2ccc(S(C)(=O)=O)cc2)o1`, the figures for the IC50 in assay [1] and in assay [2] were 3.99 µM and > 100 µM, respectively.
